Calls of active or inactive are those of the source.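 How the source made its calls, unless noted: active means viability loss from added drug above about 55%, and viability with drug at most 40%, in both replicates (limit read from the data, passing the limit was not always enough); inconclusive means both conditions met in only one replicate; inactive means neither replicate meets both conditions.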
Experiments:
[1] = Her2 expression decrease, cell viability multiplex – SKBR3 breast tumor cells, AlphaScreen, ATP viability, primary screen (AID 461;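 active means Her2 level under about 52% in both replicate screens, with viability over 70% of control, limit read from the data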;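 on Her2 level: lower value means less Her2 protein in the cells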;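 on viability: percent of carrier control wells set as 100% viability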); conditions: SKBR3 Her2 protein level, 18-24 h, measured here: SKBR3 viability, ATP luminescence, at 10 µM
[2] = target: Receptor tyrosine-protein kinase erbB-2 (Homo sapiens) (UniProt P04626); assay: as above; conditions: 18-24 h, at 10 µM, stronger effect = lower value
Sequence of Receptor tyrosine-protein kinase erbB-2 (Homo sapiens) (P04626 whole entry, looked up): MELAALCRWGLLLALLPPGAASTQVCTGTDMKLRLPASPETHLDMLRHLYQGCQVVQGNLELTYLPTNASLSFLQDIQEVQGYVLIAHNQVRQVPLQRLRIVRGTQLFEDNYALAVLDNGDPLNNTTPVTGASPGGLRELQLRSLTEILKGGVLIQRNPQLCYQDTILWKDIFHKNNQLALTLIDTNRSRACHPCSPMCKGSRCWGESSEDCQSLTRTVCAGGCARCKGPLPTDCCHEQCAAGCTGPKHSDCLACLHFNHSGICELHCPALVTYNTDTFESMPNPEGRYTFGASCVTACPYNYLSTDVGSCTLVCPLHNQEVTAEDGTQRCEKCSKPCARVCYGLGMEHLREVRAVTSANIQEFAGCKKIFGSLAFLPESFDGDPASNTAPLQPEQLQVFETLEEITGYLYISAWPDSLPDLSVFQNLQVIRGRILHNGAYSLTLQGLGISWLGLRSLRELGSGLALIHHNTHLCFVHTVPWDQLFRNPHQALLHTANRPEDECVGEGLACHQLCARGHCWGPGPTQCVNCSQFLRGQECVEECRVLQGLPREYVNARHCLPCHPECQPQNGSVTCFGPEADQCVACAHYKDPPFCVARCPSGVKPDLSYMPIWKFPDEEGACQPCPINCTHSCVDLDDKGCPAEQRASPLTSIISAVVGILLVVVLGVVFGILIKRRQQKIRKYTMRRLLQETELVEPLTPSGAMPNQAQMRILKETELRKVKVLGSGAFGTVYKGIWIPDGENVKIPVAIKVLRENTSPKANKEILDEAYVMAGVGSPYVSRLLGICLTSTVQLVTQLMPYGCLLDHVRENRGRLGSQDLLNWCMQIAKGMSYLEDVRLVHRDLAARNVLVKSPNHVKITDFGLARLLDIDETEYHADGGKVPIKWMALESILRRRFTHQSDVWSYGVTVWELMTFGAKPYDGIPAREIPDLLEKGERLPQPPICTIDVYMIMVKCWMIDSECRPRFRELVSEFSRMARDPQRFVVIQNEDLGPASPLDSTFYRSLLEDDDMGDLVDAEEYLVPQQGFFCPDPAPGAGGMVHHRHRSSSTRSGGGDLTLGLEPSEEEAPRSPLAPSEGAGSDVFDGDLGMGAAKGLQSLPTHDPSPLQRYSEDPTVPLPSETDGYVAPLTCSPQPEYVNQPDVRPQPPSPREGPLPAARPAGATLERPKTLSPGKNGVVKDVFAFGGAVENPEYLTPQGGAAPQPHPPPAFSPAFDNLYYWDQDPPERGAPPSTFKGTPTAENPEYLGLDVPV

[3] = reduced viability of SK-BR-3 breast cancer cells – cell-based, 24 h, human, pilot screen (AID 572;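 active means viability at or below 10% of carrier control in both of two separate runs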;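 further: compound exposure lasted between 18 and 24 h rather than exactly 24 h; 100% = carrier-treated control wells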); conditions: SK-BR-3 viability, CellTiter-Glo luminescence, at 10 µM, stronger effect = lower value
[4] = HUVEC growth inhibition – cell-based, human, primary screen (AID 575;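 active means viability at or below 30% in both replicate assays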;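 further: 100% = median of untreated cell wells with 0.1% DMSO on each plate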); conditions: HUVEC proliferation, CellTiter-Glo luminescence, 72 h; at 10 µM; stronger effect = lower value
Outline: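 Test system – primary HUVEC, no more than 12 passages · Dosing – one dose, 10 µM final, 0.1% DMSO · Times – 72 h treatment at 37 °C · Measured by – ATP-based CellTiter-Glo luminescent read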

[5] = H69AR cell proliferation blockers – human, duplicate replicates, primary screen (AID 580;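 active means viability at or under a set limit in both replicates, limit being median viability minus 3 SD, cut at about 48% in these data, passing the limit was not always enough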;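 further: 100% = mean luminescence of untreated wells and 0% = no signal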); conditions: H69AR lung tumor cells viability, ATP luminescence, 72 h; at 10 µM; stronger effect = lower value
[6] = MRP1 drug-resistance reversers in H69AR cells – cell-based, doxorubicin co-treatment, pilot screen (AID 601); conditions: CellTiter-Glo, 72 h, at 10 µM; for differential viability (reversal): stronger effect = higher value
[7] = yeast transport mutant growth inhibition pilot in 384-well plates, post-Golgi transport modulator project (AID 636; in the data active means inhibition above about 31%); conditions: absorbance 615 nm, about 18 h, stronger effect = higher value
[8] = growth suppression of yeast trafficking mutant, preliminary HTS, modulators of trafficking downstream of Golgi apparatus project, 1536-format plate, OD 615 nm (AID 637; in the data active means inhibition above about 30%); conditions: yeast transport mutant growth, absorbance 615 nm, 18 h; stronger effect = higher value
[9] = H69AR cells + 2 uM doxorubicin, measured here: viability with 2 uM doxorubicin, stronger effect = lower value
[10] = H69AR cells, compound alone cytotoxicity

Row | SMILES | viability [1] | Her2 level [2] | viability [3] | viability [4] | viability [5] | differential viability (reversal) ([6]; H69AR cells + 2 uM doxorubicin) | viability [6, 9] | viability [6, 10] | inhibition [7] | inhibition [8]
1 | Cc1cccn2cc(-c3ccccc3)nc12 | 78% | 77% (inactive) | 78% (inactive) | 79.2% (inactive) | 91.5% (inactive) | 11.1% (inactive) | 80.3% | 91.5% | -1.45% (inactive) | 2.55% (inactive)
2 | O=C(COc1ccccc1)NCCSCc1ccco1 | 109% | 98.5% (inactive) | 109% (inactive) | 104% (inactive) | 89.3% (inactive) | 9.83% (inactive) | 79.4% | 89.3% | -6.49% (inactive) | -5.67% (inactive)
3 | O=C1CC(N2CCN(c3cccc(C(F)(F)F)c3)CC2)C(=O)N1c1ccccc1 (stereo not given) | 93.5% | 112% (inactive) | 93.5% (inactive) | 92.3% (inactive) | 103% (inactive) | 13% (inactive) | 90% | 103% | -2.08% (inactive) | -12.7% (inactive)
4 | CC(=O)N1CCN(c2ccc(N=Cc3c(O)n(Cc4ccccc4)c(=O)[nH]c3=O)cc2)CC1 | 89% | 87.5% (inactive) | 89% (inactive) | 83.5% (inactive) | 94.6% (inactive) | -3.64% (inactive) | 98.2% | 94.6% | -0.91% (inactive) | 0.95% (inactive)
5 | C=CCn1c(CC#N)nnc1N1CCOCC1 | 90.5% | 88% (inactive) | 90.5% (inactive) | 100% (inactive) | 109% (inactive) | 19.4% (inactive) | 89.5% | 109% | -0.68% (inactive) | -2.22% (inactive)
6 | CC1(C)CC(=O)C2=C(C1)OC(N)=C(C#N)C2C1CC=CCC1 (stereo not given) | 108% | 93% (inactive) | 108% (inactive) | 91.4% (inactive) | 81.6% (inactive) | 12.5% (inactive) | 69.1% | 81.6% | -7.53% (inactive) | -2.22% (inactive)
7 | N#Cc1c(N)n(CCNC(=O)c2cccs2)c2nc3ccccc3nc12 | 82.5% | 84.5% (inactive) | 82.5% (inactive) | 97.9% (inactive) | 90.9% (inactive) | -7.67% (inactive) | 98.5% | 90.9% | -5.6% (inactive) | -0.16% (inactive)
8 | COCCn1c(CN2CCN(c3cccc(Cl)c3)CC2)nc2c1c(=O)n(C)c(=O)n2C | 85% | 85% (inactive) | 85% (inactive) | 64.7% (inactive) | 72.9% (inactive) | 17.6% (inactive) | 55.4% | 72.9% | -5.87% (inactive) | 1.83% (inactive)
9 | COc1ccc(-c2cc(O)cc(O)c2)cc1 | 108% | 89.5% (inactive) | 108% (inactive) | 71.7% (inactive) | 87.6% (inactive) | 7.77% (inactive) | 79.9% | 87.6% | -8.24% (inactive) | 4.26% (inactive)
10 | CC1=C(C(=O)NCc2ccco2)C2(CCC(C)CC2)OC1=O (stereo not given) | 89.5% | 100% (inactive) | 89.5% (inactive) | 94% (inactive) | 84% (inactive) | -0.86% (inactive) | 84.8% | 84% | -4% (inactive) | -5.74% (inactive)
11 | Cc1cc(NC(=O)Cn2cnc3c(cnn3C(C)(C)C)c2=O)no1 | 91.5% | 100% (inactive) | 91.5% (inactive) | 102% (inactive) | 91.9% (inactive) | 2.12% (inactive) | 89.8% | 91.9% | 0.66% (inactive) | -5.16% (inactive)
12 | CCCOC(=O)c1[nH]c2c(c1C)C(=O)CC(c1ccc(OC)c(OC)c1)C2 (stereo not given) | 99% | 151% (inactive) | 99% (inactive) | 84.7% (inactive) | 96% (inactive) | 0.765% (inactive) | 95.3% | 96% | 2.63% (inactive) | -11.2% (inactive)
13 | CCCN(CCC)C(=O)CSc1nc2ccccc2c(=O)n1C1CCCC1 | 136% | 60.5% (inactive) | 136% (inactive) | 87.2% (inactive) | 66.7% (inactive) | 10.4% (inactive) | 56.3% | 66.7% | -3.68% (inactive) | -2.54% (inactive)
14 | COc1ccc(S(=O)(=O)N2CCCC(C(=O)N3CCCCCC3)C2)cc1 (stereo not given) | 102% | 80% (inactive) | 102% (inactive) | 100% (inactive) | 88.2% (inactive) | -3.65% (inactive) | 91.9% | 88.2% | -5% (inactive) | 2% (inactive)
15 | COc1ccc(OC)c(C2=NOC(C(=O)Nc3cccnc3)C2)c1 (stereo not given) | 78.5% | 82% (inactive) | 78.5% (inactive) | 102% (inactive) | 88.9% (inactive) | 5.72% (inactive) | 83.2% | 88.9% | -1.97% (inactive) | 1.09% (inactive)
16 | O=C(O)c1cc(=O)cc(C(=O)O)[nH]1 | 80.5% | 91.5% (inactive) | 80.5% (inactive) | 102% (inactive) | 105% (inactive) | 12.5% (inactive) | 92.7% | 105% | 0% (inactive) | 22.9% (inactive)

Row | SMILES | viability [1] | Her2 level [2] | viability [3] | viability [4] | viability [5] | differential viability (reversal) ([6]; H69AR cells + 2 uM doxorubicin) | viability [6, 9] | viability [6, 10] | inhibition [7] | inhibition [8]
17 | Cc1cc(C(=O)OCC(=O)N2c3ccccc3CC2C)c(C)o1 (stereo not given) | 90.5% | 86.5% (inactive) | 90.5% (inactive) | 101% (inactive) | 100% (inactive) | 9.63% (inactive) | 90.8% | 100% | -4.05% (inactive) | -4.75% (inactive)
18 | COc1ccc(CC(=O)OCC(=O)NC(=O)NC2CCCCC2)cc1 | 96.5% | 94% (inactive) | 96.5% (inactive) | 100% (inactive) | 92.4% (inactive) | -0.595% (inactive) | 93% | 92.4% | -5.13% (inactive) | -0.73% (inactive)
19 | CC(C(=O)N1CCc2ccccc21)N1CCc2ccccc2C1 (stereo not given) | 82% | 79% (inactive) | 82% (inactive) | 93.7% (inactive) | 91.6% (inactive) | -10.2% (inactive) | 102% | 91.6% | -0.53% (inactive) | -3.11% (inactive)
20 | O=C(CSc1nnnn1Cc1ccccc1)Nc1ccc2c(c1)OCO2 | 114% | 108% (inactive) | 114% (inactive) | 90.3% (inactive) | 108% (inactive) | 18.2% (inactive) | 89.5% | 108% | -5.54% (inactive) | -3.17% (inactive)
21 | Cc1ccccc1N1OC2C(=O)N(c3ccc(F)cc3)C(=O)C2C1c1ccccn1 (stereo not given) | 130% | 116% (inactive) | 130% (inactive) | 115% (inactive) | 91.4% (inactive) | 9.9% (inactive) | 81.5% | 91.4% | -5.58% (inactive) | -2.86% (inactive)
22 | CC(=O)c1c(C)nc(C)nc1NC(=O)Cc1ccccc1 | 106% | 102% (inactive) | 106% (inactive) | 93.9% (inactive) | 93.9% (inactive) | -6.36% (inactive) | 100% | 93.9% | -5% (inactive) | -3.55% (inactive)
23 | CC1=Nn2c(nnc2-c2ccccn2)SC1 | 94% | 104% (inactive) | 94% (inactive) | 88.7% (inactive) | 99.5% (inactive) | 11.3% (inactive) | 88.2% | 99.5% | -4.4% (inactive) | -1.9% (inactive)
24 | CCCCN(c1ccccc1)S(=O)(=O)c1ccc2c(c1)CCN2C(=O)CCC(=O)O | 116% | 100% (inactive) | 116% (inactive) | 93.8% (inactive) | 91.9% (inactive) | 1.98% (inactive) | 90% | 91.9% | -1.58% (inactive) | -6.73% (inactive)
25 | CCOC(=O)c1ccccc1NC(=O)CSc1nnc(COc2ccccc2C)n1C | 63% | 89% (inactive) | 63% (inactive) | 82.6% (inactive) | 78.7% (inactive) | 5.67% (inactive) | 73% | 78.7% | -3.08% (inactive) | -9.17% (inactive)
26 | Cc1cccc(N2CCN(Cc3c(C)n(C)n(-c4ccccc4)c3=O)CC2)c1C | 83.5% | 88.5% (inactive) | 83.5% (inactive) | 78.1% (inactive) | 83.9% (inactive) | 0.085% (inactive) | 83.8% | 83.9% | -2.47% (inactive) | -1.31% (inactive)
27 | COc1ccc(-c2nc(C#N)c(N3CCOCC3)o2)cc1OC | 111% | 92% (inactive) | 111% (inactive) | 89.8% (inactive) | 84.5% (inactive) | -0.495% (inactive) | 85% | 84.5% | -1.3% (inactive) | 9% (inactive)
28 | CCSc1ccccc1C(=O)Nc1cccc(OC)c1 | 110% | 97% (inactive) | 110% (inactive) | 115% (inactive) | 98.4% (inactive) | 11.7% (inactive) | 86.6% | 98.4% | -8.49% (inactive) | -3.33% (inactive)
29 | CCN1CCN(c2nc3c(C)cccn3c(=O)c2/C=C(\C#N)S(=O)(=O)c2ccccc2)CC1 | 93% | 76.5% (inactive) | 93% (inactive) | 89.6% (inactive) | 75.1% (inactive) | -7.74% (inactive) | 82.8% | 75.1% | -2.76% (inactive) | -0.18% (inactive)
30 | O=C(Nc1ccccn1)NC(C(F)(F)F)C(F)(F)F | 98.5% | 102% (inactive) | 98.5% (inactive) | 100% (inactive) | 92.9% (inactive) | 2.58% (inactive) | 90.3% | 92.9% | -1.07% (inactive) | 1.15% (inactive)
31 | Cc1cccc(-c2cc3nc(C)cc(NCCCN(C)C)n3n2)c1 | 91.5% | 87.5% (inactive) | 91.5% (inactive) | 57.5% (inactive) | 82.8% (inactive) | 6.94% (inactive) | 75.8% | 82.8% | -6.93% (inactive) | 1.97% (inactive)
32 | O=C(CN1C(=O)c2ccccc2C1=O)NCC1COc2ccccc2O1 (stereo not given) | 98% | 110% (inactive) | 98% (inactive) | 95.1% (inactive) | 102% (inactive) | 5.31% (inactive) | 97.1% | 102% | 2.11% (inactive) | 12.5% (inactive)

From PubChem BioAssay
